Bounds are passed on as bounds.

Data set [1] addresses Tyrosine-protein kinase ABL1 (Homo sapiens, UniProt P00519). The data set is described as follows: Inhibition of ABL1.
Another data set deals with Aurora kinase B (Homo sapiens, UniProt Q96GD4). Briefly: Inhibition of Aurora B.
Data set [2] has as its target Cyclin-dependent kinase 2 (Homo sapiens, UniProt P24941). Briefly: Inhibition of CDK2.
Data set [3] addresses Tyrosine-protein kinase Lyn (Homo sapiens, UniProt P07948). Briefly: Inhibition of LYN A.
Data set [4] concerns the target Cyclin-dependent kinase 1 (Homo sapiens, UniProt P06493). The data set is described as follows: Inhibition of CDK1.
In data set [5] the target is Tyrosine-protein kinase HCK (Homo sapiens, UniProt P08631). The data set is described as follows: Inhibition of HCK.
Sequence of Tyrosine-protein kinase HCK (P08631 whole entry): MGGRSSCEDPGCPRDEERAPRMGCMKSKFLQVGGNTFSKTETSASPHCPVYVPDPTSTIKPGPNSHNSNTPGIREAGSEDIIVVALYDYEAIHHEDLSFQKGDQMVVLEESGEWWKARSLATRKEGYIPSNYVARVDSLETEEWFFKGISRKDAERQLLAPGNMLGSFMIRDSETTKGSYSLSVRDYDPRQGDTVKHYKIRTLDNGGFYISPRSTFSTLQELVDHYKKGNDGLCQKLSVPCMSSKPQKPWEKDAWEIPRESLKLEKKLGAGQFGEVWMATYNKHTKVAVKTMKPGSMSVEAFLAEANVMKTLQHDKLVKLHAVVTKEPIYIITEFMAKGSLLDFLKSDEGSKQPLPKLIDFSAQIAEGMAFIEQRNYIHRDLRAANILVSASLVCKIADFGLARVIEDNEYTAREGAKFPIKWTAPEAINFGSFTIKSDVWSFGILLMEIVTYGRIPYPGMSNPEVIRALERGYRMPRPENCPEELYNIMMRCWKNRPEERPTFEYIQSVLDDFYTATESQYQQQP
The target of data set [6] is Fibroblast growth factor receptor 1 (Homo sapiens, UniProt P11362).
Sequence of Fibroblast growth factor receptor 1 (P11362 whole entry): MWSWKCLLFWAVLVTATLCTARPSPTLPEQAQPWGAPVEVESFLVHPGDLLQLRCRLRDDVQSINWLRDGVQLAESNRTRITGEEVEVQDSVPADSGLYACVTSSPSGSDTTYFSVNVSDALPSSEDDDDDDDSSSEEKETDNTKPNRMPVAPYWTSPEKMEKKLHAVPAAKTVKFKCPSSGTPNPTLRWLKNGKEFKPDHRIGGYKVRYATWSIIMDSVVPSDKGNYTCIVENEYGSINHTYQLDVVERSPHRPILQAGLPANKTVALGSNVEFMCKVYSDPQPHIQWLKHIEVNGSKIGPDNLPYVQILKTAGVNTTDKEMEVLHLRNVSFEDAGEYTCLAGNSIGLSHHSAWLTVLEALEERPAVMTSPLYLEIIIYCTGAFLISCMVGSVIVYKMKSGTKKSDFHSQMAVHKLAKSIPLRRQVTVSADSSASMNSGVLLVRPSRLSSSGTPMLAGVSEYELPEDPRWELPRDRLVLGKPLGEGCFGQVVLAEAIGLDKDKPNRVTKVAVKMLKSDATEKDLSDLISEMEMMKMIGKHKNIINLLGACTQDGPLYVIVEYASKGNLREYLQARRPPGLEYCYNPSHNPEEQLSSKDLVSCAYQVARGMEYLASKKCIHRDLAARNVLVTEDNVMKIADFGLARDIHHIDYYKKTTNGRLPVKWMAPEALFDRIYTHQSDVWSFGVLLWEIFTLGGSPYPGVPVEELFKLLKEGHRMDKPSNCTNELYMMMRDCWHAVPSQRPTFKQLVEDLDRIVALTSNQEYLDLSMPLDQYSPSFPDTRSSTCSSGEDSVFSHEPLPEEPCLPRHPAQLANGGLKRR
The target of data set [7] is Ribosomal protein S6 kinase alpha-1 (Homo sapiens, UniProt Q15418). Briefly: Inhibition of RSK1.
Sequence of Ribosomal protein S6 kinase alpha-1 (Q15418 whole entry): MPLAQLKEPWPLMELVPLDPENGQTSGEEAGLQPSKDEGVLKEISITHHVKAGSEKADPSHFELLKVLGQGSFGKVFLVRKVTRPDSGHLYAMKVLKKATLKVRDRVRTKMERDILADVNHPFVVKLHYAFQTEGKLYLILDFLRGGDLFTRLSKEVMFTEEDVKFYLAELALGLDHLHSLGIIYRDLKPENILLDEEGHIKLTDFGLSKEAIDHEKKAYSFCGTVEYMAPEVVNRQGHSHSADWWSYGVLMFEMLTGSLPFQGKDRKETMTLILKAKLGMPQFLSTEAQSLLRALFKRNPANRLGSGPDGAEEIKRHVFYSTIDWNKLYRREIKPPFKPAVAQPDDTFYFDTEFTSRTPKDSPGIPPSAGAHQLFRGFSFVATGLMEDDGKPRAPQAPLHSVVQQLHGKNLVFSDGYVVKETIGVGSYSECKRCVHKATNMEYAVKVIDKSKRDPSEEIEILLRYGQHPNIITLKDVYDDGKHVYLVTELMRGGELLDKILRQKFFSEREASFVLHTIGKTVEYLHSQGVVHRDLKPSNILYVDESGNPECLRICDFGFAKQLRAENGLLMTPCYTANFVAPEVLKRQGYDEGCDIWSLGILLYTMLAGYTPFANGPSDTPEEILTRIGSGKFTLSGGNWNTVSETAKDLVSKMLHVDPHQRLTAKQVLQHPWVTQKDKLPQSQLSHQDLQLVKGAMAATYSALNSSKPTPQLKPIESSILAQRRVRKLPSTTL
Data set [8] addresses Glycogen synthase kinase-3 beta (Homo sapiens, UniProt P49841). Briefly: Inhibition of GSK3-beta.
For data set [9], the target named is Mitogen-activated protein kinase 1 (Homo sapiens, UniProt P28482).
For data set [10], the target named is MAP kinase-activated protein kinase 2 (Homo sapiens, UniProt P49137).
Data set [11] has as its target Glycogen synthase kinase-3 alpha (Homo sapiens, UniProt P49840). The data set is described as follows: Inhibition of GSK3alpha.
Another data set has as its system LNCaP. Briefly: Cytotoxicity against human LNCAP cells. It is filed as functional, cell-based.
For the next data set, the species on record is Homo sapiens. Briefly: Selectivity ratio of IC50 for PI3Kalpha to IC50 for mTOR. In a few lines: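 Selectivity is calculated as the IC50 against PI3K divided by the IC50 against mTOR.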
Data set [12] concerns the target Phosphatidylinositol 4,5-bisphosphate 3-kinase catalytic subunit alpha isoform (Homo sapiens, UniProt P42336). The data set is described as follows: Inhibition of PI3Kalpha.
For data set [13], the target named is Serine/threonine-protein kinase mTOR (Homo sapiens, UniProt P42345). Briefly: Inhibition of mTOR.
Data set [14] in a line: Half life in mouse microsomes in phase 1 using NADPH as a cofactor. The format is ADME, Microsome.
Data set [15] is described as follows: Half life in mouse microsomes in phase 1/2 using NADPH and UDPGA as a cofacto. The format is ADME, Microsome.

Sequence of Phosphatidylinositol 4,5-bisphosphate 3-kinase catalytic subunit alpha isoform (P42336 whole entry, canonical isoform): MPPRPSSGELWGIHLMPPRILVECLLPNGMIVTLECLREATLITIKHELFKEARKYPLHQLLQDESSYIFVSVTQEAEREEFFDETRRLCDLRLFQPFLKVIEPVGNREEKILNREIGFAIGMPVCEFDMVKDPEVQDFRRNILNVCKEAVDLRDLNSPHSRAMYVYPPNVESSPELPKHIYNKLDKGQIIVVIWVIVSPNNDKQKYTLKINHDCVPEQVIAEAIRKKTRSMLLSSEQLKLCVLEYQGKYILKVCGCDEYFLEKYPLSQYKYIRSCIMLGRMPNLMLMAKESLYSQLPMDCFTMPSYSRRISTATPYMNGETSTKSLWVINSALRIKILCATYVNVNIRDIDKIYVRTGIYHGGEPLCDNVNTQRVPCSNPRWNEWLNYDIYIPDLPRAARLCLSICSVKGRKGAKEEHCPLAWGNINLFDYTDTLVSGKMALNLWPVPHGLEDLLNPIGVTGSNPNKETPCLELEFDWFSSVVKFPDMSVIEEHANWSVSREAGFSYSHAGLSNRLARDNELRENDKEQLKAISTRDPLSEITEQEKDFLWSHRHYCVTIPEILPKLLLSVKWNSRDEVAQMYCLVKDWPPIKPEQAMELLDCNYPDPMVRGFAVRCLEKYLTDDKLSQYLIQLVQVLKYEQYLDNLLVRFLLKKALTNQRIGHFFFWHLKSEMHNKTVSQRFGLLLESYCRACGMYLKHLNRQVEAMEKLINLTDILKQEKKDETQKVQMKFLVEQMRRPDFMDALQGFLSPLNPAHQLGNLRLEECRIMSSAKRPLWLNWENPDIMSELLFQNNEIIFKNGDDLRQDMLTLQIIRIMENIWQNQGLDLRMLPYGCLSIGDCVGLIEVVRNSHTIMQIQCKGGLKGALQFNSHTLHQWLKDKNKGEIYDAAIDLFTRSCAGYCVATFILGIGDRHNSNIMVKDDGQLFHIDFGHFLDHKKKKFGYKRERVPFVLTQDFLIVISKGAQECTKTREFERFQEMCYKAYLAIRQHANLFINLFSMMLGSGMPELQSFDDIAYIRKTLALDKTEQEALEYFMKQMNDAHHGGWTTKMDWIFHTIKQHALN
Sequence of Tyrosine-protein kinase ABL1 (P00519 whole entry): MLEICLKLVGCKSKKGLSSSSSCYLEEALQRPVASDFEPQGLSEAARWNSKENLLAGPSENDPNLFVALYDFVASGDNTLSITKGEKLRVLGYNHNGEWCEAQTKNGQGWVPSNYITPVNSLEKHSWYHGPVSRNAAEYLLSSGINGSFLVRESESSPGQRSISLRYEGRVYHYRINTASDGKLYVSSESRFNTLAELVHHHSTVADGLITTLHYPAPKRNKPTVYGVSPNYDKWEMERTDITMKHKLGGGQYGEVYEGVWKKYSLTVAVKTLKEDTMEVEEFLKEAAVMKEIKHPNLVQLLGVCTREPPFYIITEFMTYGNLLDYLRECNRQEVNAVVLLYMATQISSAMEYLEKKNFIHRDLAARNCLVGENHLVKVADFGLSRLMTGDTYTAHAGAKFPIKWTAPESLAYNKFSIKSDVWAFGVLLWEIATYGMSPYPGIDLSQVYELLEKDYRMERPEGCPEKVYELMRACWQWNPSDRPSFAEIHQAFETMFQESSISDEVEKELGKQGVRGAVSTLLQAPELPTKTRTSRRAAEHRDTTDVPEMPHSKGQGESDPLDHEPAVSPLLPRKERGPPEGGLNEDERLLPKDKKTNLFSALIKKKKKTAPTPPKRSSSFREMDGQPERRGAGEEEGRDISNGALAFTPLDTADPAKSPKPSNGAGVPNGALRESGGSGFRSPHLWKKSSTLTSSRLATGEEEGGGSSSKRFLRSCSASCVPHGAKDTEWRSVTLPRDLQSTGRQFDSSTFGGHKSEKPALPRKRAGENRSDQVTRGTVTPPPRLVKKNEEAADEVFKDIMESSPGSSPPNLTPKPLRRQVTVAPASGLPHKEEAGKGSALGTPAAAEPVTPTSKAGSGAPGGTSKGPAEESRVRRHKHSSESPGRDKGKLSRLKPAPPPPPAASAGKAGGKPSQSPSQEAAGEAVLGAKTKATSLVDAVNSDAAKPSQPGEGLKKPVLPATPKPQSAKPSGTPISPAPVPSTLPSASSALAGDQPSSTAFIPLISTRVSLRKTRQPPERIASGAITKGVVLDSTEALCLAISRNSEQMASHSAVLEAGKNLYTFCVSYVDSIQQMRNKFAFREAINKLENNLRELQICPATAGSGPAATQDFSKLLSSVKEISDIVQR
Sequence of Cyclin-dependent kinase 1 (P06493 whole entry): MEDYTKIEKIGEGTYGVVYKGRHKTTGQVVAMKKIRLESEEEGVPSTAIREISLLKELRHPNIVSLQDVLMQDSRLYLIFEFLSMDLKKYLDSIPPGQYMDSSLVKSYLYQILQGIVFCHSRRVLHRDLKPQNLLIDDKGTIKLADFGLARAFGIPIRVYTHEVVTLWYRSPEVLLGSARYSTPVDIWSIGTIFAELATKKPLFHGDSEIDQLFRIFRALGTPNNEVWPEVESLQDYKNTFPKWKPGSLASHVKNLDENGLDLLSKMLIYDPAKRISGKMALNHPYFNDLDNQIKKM
Sequence of Glycogen synthase kinase-3 beta (P49841 whole entry): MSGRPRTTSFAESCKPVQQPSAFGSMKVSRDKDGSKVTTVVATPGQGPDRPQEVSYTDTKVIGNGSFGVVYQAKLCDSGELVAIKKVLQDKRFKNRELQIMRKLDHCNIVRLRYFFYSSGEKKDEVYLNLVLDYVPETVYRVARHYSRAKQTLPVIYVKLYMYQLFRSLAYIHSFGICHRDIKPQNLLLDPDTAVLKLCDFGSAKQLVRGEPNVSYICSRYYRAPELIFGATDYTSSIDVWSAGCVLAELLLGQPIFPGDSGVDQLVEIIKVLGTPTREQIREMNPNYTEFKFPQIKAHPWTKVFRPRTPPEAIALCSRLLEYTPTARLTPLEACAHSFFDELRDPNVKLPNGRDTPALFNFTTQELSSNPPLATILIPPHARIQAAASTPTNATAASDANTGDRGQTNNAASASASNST

For `Cn1cc(/C=C2\Oc3cccc(O)c3C2=O)c2c(-c3ccc(C(=O)NCCO)cc3)ccnc21`, the IC50 (in general, the midpoint of a concentration-inhibition curve) in data set [1] turned out to be 9.7 µM; at Aurora kinase B it was 22.2 µM; in [2] it was 35.5 µM; in data set [3], 27.7 µM; in data set [4], 39.2 µM; in data set [5], 27.1 µM. The IC50 in data set [6] was determined as 0.05 µM; in [7] it was 45.9 µM; in data set [8] it was 5.9 µM; in data set [9], 0.05 µM; in data set [10], 0.0065 µM; in [11], 10.6 µM.

`CN(C)C(=O)c1ccccc1-c1ccnc2c1c(/C=C1\Oc3cccc(O)c3C1=O)cn2C` came in with a half-maximal inhibitory concentration (IC50) with LNCaP greater than 60 µM. In addition, the Ratio IC50 in the data set listed under Homo sapiens amounted to 32.8.

`CN1CCN(c2ccnc3c2c(/C=C2\Oc4cc(O)cc(O)c4C2=O)cn3C)CC1`: the IC50 in the data set on LNCaP came out at 0.11 µM; in [12], 0.043 µM. In addition, in the data set listed under Homo sapiens, the Ratio IC50 stood at 46.

In the case of `CCn1cc(/C=C2\Oc3cccc(O)c3C2=O)c2c(-c3ccc(C(=O)N4CCN(CCO)CC4)cc3)ccnc21`, the results for the IC50 (in the data set on LNCaP; in data set [12]) were 0.004 µM and 0.455 µM, respectively. The Ratio IC50 in the data set filed under Homo sapiens amounted to 98.

`Cn1cc(/C=C2\Oc3cccc(O)c3C2=O)c2c(-c3ccccc3)ccnc21` showed an IC50 in data set [13] of 0.00345 µM. For the same molecule, in the data set filed under Homo sapiens, the Ratio IC50 worked out at 25.8. Also, the half-life (commonly the time in which the quantity being followed falls by half) in data set [14] was found to be 22 min.

On to `CN(C)C(=O)C1CCN(c2ccnc3c2c(/C=C2\Oc4cccc(O)c4C2=O)cn3C)CC1`, for which the results for the IC50 (with LNCaP; in data set [12]; in data set [13]) were 0.001 µM, 0.03 µM and 0.00067 µM, respectively. Also, the half-life in data set [15] was 20 min; in data set [14], greater than 30 min. For the same molecule, in the data set filed under Homo sapiens, the Ratio IC50 is 46.

`CN(C)C(=O)c1cccc(-c2ccnc3c2c(/C=C2\Oc4cccc(O)c4C2=O)cn3C)c1` yielded an IC50 with LNCaP of 0.6 µM. For the same molecule, in the data set listed under Homo sapiens, the Ratio IC50 amounted to 20.5.

In turn, `Cn1cc(/C=C2\Oc3cc(O)ccc3C2=O)c2c(-c3ccccc3)ccnc21` yielded an IC50 with LNCaP of 1.8 µM. The Ratio IC50 in the data set listed under Homo sapiens stood at 11.

As to `Cn1cc(/C=C2\Oc3cccc(O)c3C2=O)c2c(N3CCC(C(=O)N4CC5CCC(C4)O5)CC3)ccnc21`, the values for the IC50 (with LNCaP; in [12]) were 0.001 µM and 0.052 µM, respectively. Also, the half-life in data set [15] was 16 min; in data set [14], greater than 30 min. Also, in the data set listed under Homo sapiens, the Ratio IC50 came out at 26.

As to `Cn1cc(/C=C2\Oc3cccc(O)c3C2=O)c2c(N3CCOCC3)ccnc21`, half-maximal inhibition with LNCaP (IC50) required 0.005 µM. Further, the Ratio IC50 in the data set listed under Homo sapiens was found to be 24.

In the case of `Cn1cc(/C=C2\Oc3cccc(O)c3C2=O)c2c(-c3ccc(C(=O)N4CCOCC4)cc3)ccnc21`, the IC50 in the data set on LNCaP is 0.001 µM. The half-life in data set [15] was 10 min; in data set [14] it was greater than 30 min. Further, in the data set listed under Homo sapiens, the Ratio IC50 was found to be 97.

In the data set on LNCaP, `Cn1cc(/C=C2\Oc3cccc(O)c3C2=O)c2c(N3CCC(N)CC3)ccnc21` came in with an IC50 of 0.24 µM. Also, the Ratio IC50 in the data set listed under Homo sapiens is 6.

Turning to `Cn1cc(/C=C2\Oc3cccc(O)c3C2=O)c2c(N3CCC(C(N)=O)CC3)ccnc21`, the values for the IC50 (in the data set on LNCaP; in data set [13]) were 0.01 µM and 0.00072 µM, respectively. For the same molecule, the Ratio IC50 in the data set listed under Homo sapiens is 41.

`CN1CCN(C(=O)c2ccc(-c3ccnc4c3c(/C=C3\Oc5cccc(O)c5C3=O)cn4C)cc2)CC1`: in the data set with LNCaP, the IC50 turned out to be 0.009 µM. For the same molecule, the figures for the half-life in data set [15] and in data set [14] were 24 min and 28 min, respectively. Also, in the data set filed under Homo sapiens, the Ratio IC50 was 70.

Regarding `Cn1cc(/C=C2\Oc3cccc(O)c3C2=O)c2c(N3CCC(C(=O)N4CCOCC4)CC3)ccnc21`, in the data set on LNCaP, the IC50 is less than 0.001 µM. In addition, the half-life in data set [15] and in [14] was greater than 30 min in each case. The Ratio IC50 in the data set filed under Homo sapiens stood at 45.

Regarding `Cn1cc(/C=C2\Oc3cccc(O)c3C2=O)c2c(N3CCC(C(=O)N4CCN(CCO)CC4)CC3)ccnc21`, the IC50 in the data set with LNCaP was 0.001 µM; in data set [12], 0.025 µM; in [13], 0.00185 µM. The half-life in [15] was 14 min; in data set [14], greater than 30 min. For the same molecule, the Ratio IC50 in the data set listed under Homo sapiens worked out at 13.

`Cn1cc(/C=C2\Oc3cccc(O)c3C2=O)c2c(-c3ccc(C(=O)N4CCN(CCO)CC4)cc3)ccnc21`: the IC50 in the data set with LNCaP turned out to be 0.001 µM; in [13] it was 0.00039 µM. Also, the half-life in data set [15] and in data set [14] was greater than 30 min throughout. Further, the Ratio IC50 in the data set filed under Homo sapiens amounted to 256.

`Cn1cc(/C=C2\Oc3cccc(O)c3C2=O)c2c(N3C4CCC3COC4)ccnc21` showed an IC50 with LNCaP of 0.002 µM. Also, the Ratio IC50 in the data set listed under Homo sapiens turned out to be 9.

With `CN(C)C(=O)c1ccc(-c2ccnc3c2c(/C=C2\Oc4cccc(O)c4C2=O)cn3C)cc1`, the values for the IC50 (with LNCaP; in data set [13]) were 0.004 µM and 0.00055 µM, respectively. Moreover, the Ratio IC50 in the data set filed under Homo sapiens came out at 65.

With `Cn1cc(/C=C2\Oc3cc(O)cc(O)c3C2=O)c2c(-c3ccccc3)cccc21`, the IC50 in the data set with LNCaP is 1.4 µM; in data set [12] it was 1.48 µM.

Take `Cn1cc(/C=C2\Oc3cccc(O)c3C2=O)c2c(N3CC4CCC(C3)O4)ccnc21`: the IC50 in the data set with LNCaP was 0.002 µM; in data set [13], 0.00038 µM. Also, the Ratio IC50 in the data set listed under Homo sapiens was 274.

As to `Cn1cc(/C=C2\Oc3cc(O)cc(O)c3C2=O)c2c(-c3ccccc3)ccnc21`, the results for the IC50 (with LNCaP; in data set [13]) were 0.077 µM and 0.00046 µM, respectively. The half-life worked out at 2 min in [15] and 20 min in [14]. Also, the Ratio IC50 in the data set listed under Homo sapiens was 137.

Take `CN1CCN(c2ccnc3c2c(/C=C2\Oc4cccc(O)c4C2=O)cn3C)CC1`: the IC50 with LNCaP is 0.003 µM; in [13] it was 0.00275 µM. Besides, the Ratio IC50 in the data set filed under Homo sapiens worked out at 63.

Consider `Cn1cc(/C=C2\Oc3cccc(O)c3C2=O)c2c(-c3ccc(C(=O)N4CC5CCC(C4)O5)cc3)ccnc21`, for which the IC50 in the data set with LNCaP was found to be 0.008 µM; in data set [13] it was 0.00056 µM. In addition, the half-life was found to be 2 min in [15] and 6 min in data set [14]. Further, the Ratio IC50 in the data set filed under Homo sapiens turned out to be 103.

`CN1CCN(C(=O)C2CCN(c3ccnc4c3c(/C=C3\Oc5cccc(O)c5C3=O)cn4C)CC2)CC1` came in with an IC50 in the data set with LNCaP of less than 0.001 µM. Besides, the half-life in [15] and in data set [14] was greater than 30 min in each case. For the same molecule, the Ratio IC50 in the data set listed under Homo sapiens was 12.

Take `Cn1cc(/C=C2\Oc3cccc(O)c3C2=O)c2c(N3CCC(CN)CC3)ccnc21`: the IC50 with LNCaP stood at 0.075 µM. For the same molecule, in the data set filed under Homo sapiens, the Ratio IC50 worked out at 9.

Take `Cn1cc(/C=C2\Oc3cc(O)cc(O)c3C2=O)c2cccnc21`: the IC50 in the data set on LNCaP was 6.5 µM; in data set [12], 0.077 µM; in data set [13] it was 0.042 µM. Also, the Ratio IC50 in the data set listed under Homo sapiens turned out to be 1.7.

The values above are taken from ChEMBL document CHEMBL1156283, “Discovery and optimization of 2-(4-substituted-pyrrolo[2,3-b]pyridin-3-yl)methylene-4-hydroxybenzofuran-3(2H)-ones as potent and selective ATP-competitive inhibitors of the mammalian target of rapamycin (mTOR)” (Bioorg Med Chem Lett, 2010).
